Assays:
[1] = system: Japanese patients with advanced solid tumors; assay: Laboratory assessments; type: in vivo, human
[2] = Plasma pharmacokinetics, non-compartmental analysis; type: in vivo, human; conditions: for clearance / AUC(0-inf) / AUC(0-t) / Cmax / MRT / Vd / concentration at 24 h / half-life: human, plasma
Method in brief: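 Plasma was sampled pre- and post-dose daily on days 1–8 of cycle 1 and on day 1 of cycle 2, after a 1-h iv infusion. Analysis was non-compartmental: Cmax by inspection; λz by log-linear terminal regression; AUC0–24h by linear trapezoidal rule, extrapolated to infinity via λz; CL as dose/AUC. Values are geometric mean (CV%) per cohort.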

[3] = system: broad panel of solid and hematologic tumor cell lines; conditions: cited from earlier work
[4] = Cycle 1, Day 15, Total, all doses (N = 18)
[5] = Cycle 1, Day 22, Total, all doses (N = 18)
[6] = Total, all doses (N = 18), cut-off <0.5 × 10^9/L

Cc1ccc(C(=O)N(CCCN)C(c2nc3snc(C)c3c(=O)n2Cc2ccccc2)C(C)C)cc1 (centres unmarked) [AZD4877]
White blood cell count, mean (SD) ([1]; Cycle 1, Day 15, 25 mg (N = 6)): 1.58 (0.57) 10^3/µL | Platelet count, mean (SD) [1, 4]: 219.9 (73.9) 10^3/µL | Total ANC (absolute neutrophil count), mean (SD) [1, 4]: 1.28 (0.99) 10^3/µL | White blood cell count, mean (SD) [1, 4]: 2.84 (1.55) 10^3/µL | Platelet count, mean (SD) ([1]; Cycle 1, Day 22, 10 mg (N = 3)): 205.0 (54.0) 10^3/µL | Total ANC (absolute neutrophil count), mean (SD) ([1]; Cycle 1, Day 22, 10 mg (N = 3)): 1.68 (0.35) 10^3/µL | White blood cell count, mean (SD) ([1]; Cycle 1, Day 22, 10 mg (N = 3)): 4.09 (0.66) 10^3/µL | Platelet count, mean (SD) ([1]; Cycle 1, Day 22, 15 mg (N = 3)): 232.0 (7.9) 10^3/µL | Total ANC (absolute neutrophil count), mean (SD) ([1]; Cycle 1, Day 22, 15 mg (N = 3)): 2.30 (1.50) 10^3/µL | White blood cell count, mean (SD) ([1]; Cycle 1, Day 22, 15 mg (N = 3)): 4.53 (1.70) 10^3/µL | Platelet count, mean (SD) ([1]; Cycle 1, Day 22, 20 mg (N = 6)): 262.2 (48.0) 10^3/µL | Total ANC (absolute neutrophil count), mean (SD) ([1]; Cycle 1, Day 22, 20 mg (N = 6)): 1.25 (0.69) 10^3/µL | White blood cell count, mean (SD) ([1]; Cycle 1, Day 22, 20 mg (N = 6)): 2.64 (0.69) 10^3/µL | Platelet count, mean (SD) ([1]; Cycle 1, Day 22, 25 mg (N = 6)): 308.7 (117.3) 10^3/µL | Total ANC (absolute neutrophil count), mean (SD) ([1]; Cycle 1, Day 22, 25 mg (N = 6)): 1.41 (0.48) 10^3/µL | White blood cell count, mean (SD) ([1]; Cycle 1, Day 22, 25 mg (N = 6)): 2.73 (0.68) 10^3/µL | Platelet count, mean (SD) [1, 5]: 263.1 (81.1) 10^3/µL | Total ANC (absolute neutrophil count), mean (SD) [1, 5]: 1.55 (0.79) 10^3/µL | White blood cell count, mean (SD) [1, 5]: 3.23 (1.14) 10^3/µL | Any grade ≥3 finding/vital sign, patients with grade ≥3 abnormal laboratory findings/vital signs ([1]; Total, all doses (N = 18)): 12 (67) N (%) | Blood sodium decreased, patients with grade ≥3 abnormal laboratory finding ([1]; Total, all doses (N = 18), cut-off <130 mmol/L): 1 (6) N (%) | Lymphocyte count decreased, patients with grade ≥3 abnormal laboratory finding [1, 6]: 1 (6) N (%) | Lymphopenia, patients with grade ≥3 abnormal laboratory finding [1, 6]: 1 (6) N (%) | Neutropenia, patients with grade ≥3 abnormal laboratory finding ([1]; Total, all doses (N = 18), cut-off <1.0 × 10^9/L): 10 (56) N (%) | Leukopenia, patients with grade ≥3 abnormal laboratory finding ([1]; Total, all doses (N = 18), cut-off <2.0 × 10^9/L): 8 (44) N (%) | Hemoglobin decreased, patients with grade ≥3 abnormal laboratory finding ([1]; Total, all doses (N = 18), cut-off <8.0 g/dL): 1 (6) N (%) | Thrombocytopenia, patients with grade ≥3 abnormal laboratory finding ([1]; Total, all doses (N = 18), cut-off <50.0 × 10^9/L): 1 (6) N (%) | Weight decreased, patients with grade ≥3 abnormal vital sign ([1]; Total, all doses (N = 18), cut-off ≥20% from baseline): 1 (6) N (%) | Grade ≥3 leukopenia (laboratory finding), patients ([1]; all doses, 18 patients): 44% | Grade ≥3 neutropenia (laboratory finding), patients ([1]; all doses, 18 patients): 56% | Dose proportionality of exposure ([2]; 10-25 mg): not fully dose proportional | clearance ([2]; intravenous, 25 mg): 325 to 373 mL/min | AUC(0-inf) ([2]; iv, 10 mg): 447 ng·h/mL | AUC(0-t) ([2]; iv, 10 mg): 234 ng·h/mL | Cmax ([2]; iv, 10 mg): 63.4 ng/mL | MRT ([2]; iv, 10 mg): 34.2 h | Vd ([2]; iv, 10 mg): 766 L | clearance ([2]; iv, 10 mg): 373 mL/min | concentration at 24 h ([2]; iv, 10 mg): 4.9 ng/mL | half-life ([2]; iv, 10 mg): 28.7 h | AUC(0-inf) ([2]; iv, 15 mg): 671 ng·h/mL | AUC(0-t) ([2]; iv, 15 mg): 424 ng·h/mL | Cmax ([2]; iv, 15 mg): 99.7 ng/mL | MRT ([2]; iv, 15 mg): 22.9 h | Vd ([2]; iv, 15 mg): 512 L | clearance ([2]; iv, 15 mg): 372 mL/min | concentration at 24 h ([2]; iv, 15 mg): 7.8 ng/mL | half-life ([2]; iv, 15 mg): 20.3 h | AUC(0-inf) ([2]; iv, 20 mg): 1430 ng·h/mL | AUC(0-t) ([2]; iv, 20 mg): 882 ng·h/mL | Cmax ([2]; iv, 20 mg): 218 ng/mL | MRT ([2]; iv, 20 mg): 22.4 h | Vd ([2]; iv, 20 mg): 314 L | clearance ([2]; iv, 20 mg): 233 mL/min | concentration at 24 h ([2]; iv, 20 mg): 14.9 ng/mL | half-life ([2]; iv, 20 mg): 21.3 h | AUC(0-inf) ([2]; iv, 25 mg): 1280 ng·h/mL | AUC(0-t) ([2]; iv, 25 mg): 838 ng·h/mL | Cmax ([2]; iv, 25 mg): 224 ng/mL | MRT ([2]; iv, 25 mg): 22.2 h | Vd ([2]; iv, 25 mg): 432 L | clearance ([2]; iv, 25 mg): 325 mL/min | concentration at 24 h ([2]; iv, 25 mg): 13.6 ng/mL | half-life ([2]; iv, 25 mg): 21.1 h | Growth of tumor cell lines [3]: inhibit growth

Reference: article PMC3130141 (Archives of Drug Information, 2011)
